# Measurements of several laboratories.
# Target: Carbonic anhydrase 1 (CA1, Homo sapiens, UniProt P00915)
# Observed: enzyme activity
# Action: inhibitor
Structure (SMILES),technique,Ki [µM]
CN(C)CCC(c1ccccc1)c1ccccn1 (centres unmarked),,13.9
O=C(O)c1cccc(=O)o1,stopped-flow,> 100
NS(=O)(=O)c1nnc(NC(=O)CN2CC3CCC2CC3)s1,stopped-flow,0.144
C[n+]1cc(C(=O)[O-])ccc1O,stopped-flow,> 100
CC1CCC(CC(=O)Nc2nnc(S(N)(=O)=O)s2)CC1 (centres unmarked),stopped-flow,0.0692
CC[C@H]1OC(=O)[C@H](C)[C@@H](O[C@H]2C[C@@](C)(OC)[C@@H](O)[C@H](C)O2)[C@H](C)[C@@H](O[C@@H]2O[C@H](C)C[C@H](N(C)C)[C@H]2O)[C@](C)(O)C[C@@H](C)CN(C)[C@H](C)[C@@H](O)[C@]1(C)O,,10.2
O=C(OC1CCCCC1)c1ccc(=O)oc1,stopped-flow,> 100
CC1(C)CCN(CC(=O)Nc2nnc(S(N)(=O)=O)s2)CC1,stopped-flow,0.0541
N#CSCc1cc(=O)oc2cc(O)ccc12,stopped-flow,> 100
COc1ccnc(C[S+]([O-])c2nc3ccc(OC(F)F)cc3[nH]2)c1OC (centres unmarked),,7.16
Cc1ccccc1CC(=O)Nc1nnc(S(N)(=O)=O)s1,stopped-flow,0.0518
CN(C/C=C/C#CC(C)(C)C)Cc1cccc2ccccc12,,20.6
O=C(Oc1ccc(Cl)cc1)c1ccc(=O)oc1,stopped-flow,> 100
CC(C)(C)CCC(=O)Nc1nnc(S(N)(=O)=O)s1,stopped-flow,0.267
C#CCNC(=O)c1ccc(=O)oc1,stopped-flow,> 100
Cn1cnc([N+](=O)[O-])c1Sc1ncnc2nc[nH]c12,,12.4
C[C@H]1CCC[C@H](C(=O)Nc2nnc(S(N)(=O)=O)s2)C1 (racemic),stopped-flow,0.0639
Cc1cc(=O)oc2cc(OCCCCSC#N)ccc12,stopped-flow,> 100
O=C(Oc1ccccc1)c1ccc(=O)oc1,stopped-flow,> 100
CN1CCC(=C2c3ccccc3CC(=O)c3sccc32)CC1,,6.98
